In publication PMC3685407 (Neuropharmacology, 2013):
Read-outs that look alike come from different tables or passages of the source.

Assays:
[1] = test system: L-dopa-induced AIMs in parkinsonian rats; details: cited from earlier work
[2] = test system: forelimb use asymmetry in 6-OHDA lesioned rats; test: Limb use asymmetry test; assay type: in vivo, rat; details: for % Contralateral limb use, nAChR compound: 5 min period, mean ± S.E.M of 5–9 rats
How it was run: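 Unilateral intracranial 6-OHDA lesions in rats (230–250 g). Forelimb use was rated over 5 min, once before and once 60 min after sc L-dopa plus benserazide (8.0 or 6.0 mg/kg plus 15 mg/kg, depending on study). The read-out was % contralateral limb use. Test compound was given by minipump or sc injection. In one study, testing was 4 wk after L-dopa treatment began.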

[3] = test system: L-dopa-induced AIMs in 6-OHDA lesioned rats; test: L-dopa-induced AIMs in rats with severe unilateral 6-OHDA lesion; assay type: in vivo, rat; details: for AIM subtypes significantly affected by nAChR compounds: axial, oral, forelimb AIMs; for AIM subtypes significantly affected by nAChR compounds / Decrease in total AIM scores: severe dopaminergic lesion; for Decrease in total AIM scores: maximal decrease over the treatment periods, L-dopa 6 or 8 mg/kg plus benserazide 15 mg/kg sc; for Reduction in L-dopa-induced AIMs: range over the series, rats with severe nigrostriatal damage; for Total AIMs score: summary table, L-dopa 6 or 8 mg/kg plus benserazide, group not stated
human α7 nAChRs = human α7 nAChRs (Homo sapiens, UniProt P36544); test: biochemical; assay type: binding
human α3β4 nAChRs = human α3β4 nAChRs (Homo sapiens, UniProt P30926+P32297); test: Competition membrane binding
muscle nAChRs = muscle nAChRs (Homo sapiens, UniProt P02708+P07510+Q07001); test: biochemical; assay type: binding
[4] = test system: ^3H-dopamine release from rat striatal synaptosomes; details: read-out: EC50 for 3H-dopamine release; rat striatum; ref Zwart et al., 2008; cited from earlier work
[5] = test system: L-dopa-induced AIMs in 6-OHDA lesioned rats; details: cited from earlier work
[6] = test system: L-dopa-induced dyskinesias in Parkinson’s disease patients; details: small clinical trial, ref http://www.neuraltus.com/pages/news.html; cited from earlier work
[7] = rats with severe dopaminergic lesions, ref Bordia et al., 2010

Chain of muscle nAChRs (P07510 23-517): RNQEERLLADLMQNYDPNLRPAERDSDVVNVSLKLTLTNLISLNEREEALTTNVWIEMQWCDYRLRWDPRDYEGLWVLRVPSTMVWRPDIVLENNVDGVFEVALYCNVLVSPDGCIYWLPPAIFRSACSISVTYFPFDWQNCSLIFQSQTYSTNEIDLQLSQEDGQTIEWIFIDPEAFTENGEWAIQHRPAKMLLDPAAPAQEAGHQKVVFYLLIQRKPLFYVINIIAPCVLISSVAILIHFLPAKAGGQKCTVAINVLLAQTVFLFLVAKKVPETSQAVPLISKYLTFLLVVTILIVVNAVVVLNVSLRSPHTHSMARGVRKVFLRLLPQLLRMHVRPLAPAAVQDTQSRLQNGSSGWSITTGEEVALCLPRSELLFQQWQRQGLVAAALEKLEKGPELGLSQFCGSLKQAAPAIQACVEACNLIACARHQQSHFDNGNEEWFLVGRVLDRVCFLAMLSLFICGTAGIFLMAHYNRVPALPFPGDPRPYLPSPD
Chain of muscle nAChRs (Q07001 22-517): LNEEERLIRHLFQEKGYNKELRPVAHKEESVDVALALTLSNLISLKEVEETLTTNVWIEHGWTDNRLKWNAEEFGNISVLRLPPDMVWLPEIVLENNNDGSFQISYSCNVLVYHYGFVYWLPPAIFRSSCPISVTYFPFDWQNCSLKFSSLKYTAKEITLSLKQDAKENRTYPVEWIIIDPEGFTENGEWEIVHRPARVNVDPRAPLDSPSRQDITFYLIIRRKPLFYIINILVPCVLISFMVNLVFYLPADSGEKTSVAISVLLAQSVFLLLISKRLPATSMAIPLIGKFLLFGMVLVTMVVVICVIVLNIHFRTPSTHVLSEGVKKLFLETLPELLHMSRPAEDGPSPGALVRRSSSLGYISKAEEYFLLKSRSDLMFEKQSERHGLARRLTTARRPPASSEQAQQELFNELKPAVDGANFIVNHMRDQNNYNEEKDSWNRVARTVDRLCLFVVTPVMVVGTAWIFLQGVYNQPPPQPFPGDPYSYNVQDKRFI
Chain of muscle nAChRs (P11230 24-501, further chain): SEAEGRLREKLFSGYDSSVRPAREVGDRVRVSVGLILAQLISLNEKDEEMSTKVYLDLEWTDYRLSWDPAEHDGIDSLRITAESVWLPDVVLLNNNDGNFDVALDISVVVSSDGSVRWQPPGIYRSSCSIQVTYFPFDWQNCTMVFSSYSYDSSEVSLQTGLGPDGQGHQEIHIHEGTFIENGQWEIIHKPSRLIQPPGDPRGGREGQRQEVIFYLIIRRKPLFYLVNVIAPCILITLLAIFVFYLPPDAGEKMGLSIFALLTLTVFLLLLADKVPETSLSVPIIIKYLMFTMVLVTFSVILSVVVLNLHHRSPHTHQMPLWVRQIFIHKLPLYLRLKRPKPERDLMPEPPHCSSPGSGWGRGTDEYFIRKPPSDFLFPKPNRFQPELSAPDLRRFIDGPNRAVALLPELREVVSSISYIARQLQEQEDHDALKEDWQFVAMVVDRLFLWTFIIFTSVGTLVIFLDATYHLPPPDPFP
Chain of muscle nAChRs (P02708 21-457): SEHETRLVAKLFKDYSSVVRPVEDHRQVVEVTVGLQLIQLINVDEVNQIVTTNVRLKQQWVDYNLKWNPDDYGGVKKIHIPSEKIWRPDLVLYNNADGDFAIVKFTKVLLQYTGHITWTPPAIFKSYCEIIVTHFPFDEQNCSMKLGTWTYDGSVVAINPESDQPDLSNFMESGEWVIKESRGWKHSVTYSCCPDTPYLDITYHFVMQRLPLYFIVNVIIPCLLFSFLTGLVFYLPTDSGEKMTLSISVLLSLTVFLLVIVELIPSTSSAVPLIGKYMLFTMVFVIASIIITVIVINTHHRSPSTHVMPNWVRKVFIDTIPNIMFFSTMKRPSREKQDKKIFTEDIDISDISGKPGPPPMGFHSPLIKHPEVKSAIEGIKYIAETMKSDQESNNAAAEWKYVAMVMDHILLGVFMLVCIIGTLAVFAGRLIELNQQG
Chain of human α7 nAChRs (P36544 23-502): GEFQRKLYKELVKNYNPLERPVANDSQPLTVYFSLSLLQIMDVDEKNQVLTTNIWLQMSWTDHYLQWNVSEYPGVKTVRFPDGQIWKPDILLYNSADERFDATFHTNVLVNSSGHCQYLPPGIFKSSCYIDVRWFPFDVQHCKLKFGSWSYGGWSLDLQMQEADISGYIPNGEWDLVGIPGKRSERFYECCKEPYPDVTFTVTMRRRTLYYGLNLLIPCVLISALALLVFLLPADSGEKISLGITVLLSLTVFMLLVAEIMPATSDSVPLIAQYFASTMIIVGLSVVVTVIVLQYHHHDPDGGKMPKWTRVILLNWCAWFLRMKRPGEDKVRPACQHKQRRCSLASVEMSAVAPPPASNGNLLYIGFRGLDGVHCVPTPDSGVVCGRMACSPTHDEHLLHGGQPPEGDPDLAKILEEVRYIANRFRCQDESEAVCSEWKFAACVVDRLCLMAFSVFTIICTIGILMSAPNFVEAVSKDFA
Chain of human α3β4 nAChRs (P32297 32-505): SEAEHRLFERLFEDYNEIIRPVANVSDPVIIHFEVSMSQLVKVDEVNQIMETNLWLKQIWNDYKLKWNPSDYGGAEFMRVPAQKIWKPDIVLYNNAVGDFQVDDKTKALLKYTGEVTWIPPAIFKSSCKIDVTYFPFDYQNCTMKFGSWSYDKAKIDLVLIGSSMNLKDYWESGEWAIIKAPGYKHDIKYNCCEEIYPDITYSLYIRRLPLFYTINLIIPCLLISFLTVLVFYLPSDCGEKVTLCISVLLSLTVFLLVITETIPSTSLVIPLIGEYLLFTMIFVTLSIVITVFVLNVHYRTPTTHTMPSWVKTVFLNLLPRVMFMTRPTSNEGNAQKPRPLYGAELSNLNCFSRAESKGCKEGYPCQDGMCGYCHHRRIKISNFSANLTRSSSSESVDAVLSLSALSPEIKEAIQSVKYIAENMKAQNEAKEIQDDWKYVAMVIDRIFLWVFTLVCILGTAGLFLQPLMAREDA
Chain of human α3β4 nAChRs (P30926 22-498): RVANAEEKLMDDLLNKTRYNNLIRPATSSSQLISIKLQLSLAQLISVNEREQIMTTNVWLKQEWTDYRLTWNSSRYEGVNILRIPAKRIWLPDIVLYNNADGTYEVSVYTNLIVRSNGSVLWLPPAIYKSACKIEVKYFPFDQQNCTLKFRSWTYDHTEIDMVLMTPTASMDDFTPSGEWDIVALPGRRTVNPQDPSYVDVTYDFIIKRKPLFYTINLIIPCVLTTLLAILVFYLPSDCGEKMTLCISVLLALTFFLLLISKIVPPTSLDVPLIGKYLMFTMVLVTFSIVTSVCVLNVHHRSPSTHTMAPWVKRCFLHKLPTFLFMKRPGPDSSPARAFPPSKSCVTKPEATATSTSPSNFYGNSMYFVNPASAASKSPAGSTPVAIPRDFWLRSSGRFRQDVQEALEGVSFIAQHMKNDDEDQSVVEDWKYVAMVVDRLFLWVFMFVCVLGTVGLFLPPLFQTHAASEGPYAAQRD

## c1cncc(OC[C@@H]2CCN2)c1 [A85380]
[1]; 6-OHDA lesioned rats, ref Huang et al., 2011b
  Effect on L-dopa-induced AIMs: reduced L-dopa-induced AIMs

## CN[C@@H](C)C/C=C/c1cncc(OC)c1 [TC-2696]
[2]; OFF L-dopa (before L-dopa)
  % Contralateral limb use, nAChR compound: 3.27 ± 1.5%
[2]; ON L-dopa (60 min after L-dopa)
  % Contralateral limb use, nAChR compound: 35.6 ± 13.1%
[2]; result in words
  Effect on parkinsonism (forepaw asymmetry test): no significant effect
[3]; 1.0 mg/kg/d via minipump, L-dopa 8 mg/kg plus benserazide 15 mg/kg sc
  Effect on L-dopa-induced AIMs: fewer total L-dopa-induced AIMs
[3]; […] via minipump, L-dopa 8 mg/kg plus benserazide
  Effect on L-dopa-induced AIMs: results similar to those at the 1.0 mg/kg/d dose of the compound, except for a significant decline in forelimb AIMs
[3]
  AIM subtypes significantly affected by nAChR compounds: Axial > forelimb
  Decrease in total AIM scores: 30%
  Reduction in L-dopa-induced AIMs: 23–32%
  Total AIMs score: ~75
Human α7 nAChRs; read-out: Ki α7 nAChRs, membrane binding, 3H-epibatidine, average ± SEM
  Ki: 85 µM

## OCCCCC#Cc1cncc(OC[C@@H]2CCN2)c1 [Sazetidine, 6-(5-(((S)-azetidin-2-yl)methoxy)pyridine-3-yl)hex-5-yn-1-ol]
[3]; 0.5 mg/kg sc twice daily, L-dopa 8 mg/kg plus benserazide
  Effect on L-dopa-induced AIMs: no effect
[3]; 1.0 mg/kg sc twice daily, L-dopa 8 mg/kg plus benserazide, P < 0.05
  Effect on L-dopa-induced AIMs: decline in total, oral and forelimb AIMs
[3]; 2.0 mg/kg sc twice daily, compared with 1.0 mg/kg dose, data not shown
  Effect on L-dopa-induced AIMs: Results were similar
[3]
  AIM subtypes significantly affected by nAChR compounds: Oral = forelimb
  Decrease in total AIM scores: 23%
  Reduction in L-dopa-induced AIMs: 23–32%
  Total AIMs score: ~75
Human α3β4 nAChRs
  Ki: 0.03 ± 0.002 µM
Muscle nAChRs
  Ki: 0.18 ± 0.084 µM
[4]
  EC50: 0.001 µM
Human α7 nAChRs
  Ki: 3.3 µM

## CN1CCC[C@H]1c1cccnc1 [Nicotine]
[5]; [7]
  AIM subtypes significantly affected by nAChR compounds: Oral = forelimb
  Decrease in total AIM scores: 35%
  Total AIMs score: ~75
[6]
  Effect on L-dopa-induced dyskinesias: reduced several components of L-dopa-induced dyskinesias
Muscle nAChRs
  Ki: 3.5 µM
[1]; study ended at this time, ref Bordia et al., 2008, Bordia et al., 2010
  Persistence of the effect on L-dopa-induced AIMs with treatment: at least 4 months

## CNC1(C)C2CCC(C2)C1(C)C (stereo not shown) [mecamylamine]
[1]; parkinsonian rats, ref Bordia et al., 2010
  Effect on L-dopa-induced AIMs: attenuated AIMs

## c1cnc2cc3c(cc2n1)[C@@H]1CNC[C@H]3C1 [Varenicline]
[5]; severely lesioned rats, non-significant, ref Huang et al., 2011b
  Decrease in total AIM scores: 10%
[5]; severely lesioned rats, ref Huang et al., 2011b
  Total AIMs score: ~60
